{"source": "ChEMBL document CHEMBL1146496", "about": "“Expanding the strategies in natural product studies of marine-derived fungi: a chemical investigation of penicillium obtained from deep water sediment” (J Nat Prod, 2004)", "key": {"L1210 [1]": {"tested_on": "L1210", "experiment": "Cytotoxicity against mouse L1210 cells assessed as zone units at 6.8 mg/mL by disk diffusion soft agar colony formation assay", "type": "functional", "outline": "(§1)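 Soft agar colony formation with disk diffusion. Sample dissolved in 250 µL DMSO; a 15 µL aliquot at the stated concentration is spotted on a cellulose disk laid on agar containing the cells. After incubation, the zone of colony inhibition is measured in zone units (200 zu = 6 mm). Activity is defined as ≥300 zu.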"}, "MC-38 [2]": {"tested_on": "MC-38", "experiment": "Cytotoxicity against mouse C38 cells assessed as zone units at 6.8 mg/mL by disk diffusion soft agar colony formation assay", "type": "functional", "outline": "as §1"}, "[3]": {"experiment": "Cytotoxicity against mouse CFU-GM cells assessed as zone units at 6.8 mg/mL by disk diffusion soft agar colony formation assay", "type": "cell-based", "outline": "as §1"}, "[4]": {"experiment": "Cytotoxicity against human H116 cells assessed as zone units at 6.8 mg/mL by disk diffusion soft agar colony formation assay", "type": "functional", "outline": "as §1"}, "[5]": {"experiment": "Cytotoxicity against human H125 cells assessed as zone units at 6.8 mg/mL by disk diffusion soft agar colony formation assay", "type": "functional", "outline": "as §1"}, "MDA-MB-435": {"tested_on": "MDA-MB-435", "experiment": "Cytotoxicity against human MDA-MB-435 after 48 hrs by SRB assay", "type": "functional, cell-based", "details": "MDA-MB-435, 48 h", "outline": "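MDA-MB-435 cells plated and left to attach and grow 24 h, then exposed to compound or ethanol vehicle for 48 h. Cells fixed with 10% trichloroacetic acid, stained with 0.4% sulforhodamine B, absorbance read at 560 nm. Full dose–response in triplicate; IC50 (50% proliferation inhibition) taken from the linear portion of the log-dose–response curve.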"}, "L1210 [6]": {"tested_on": "L1210", "experiment": "Cytotoxicity against mouse L1210 cells assessed as zone units at 8.0 mg/mL by disk diffusion soft agar colony formation assay", "type": "functional", "outline": "as §1"}, "MC-38 [7]": {"tested_on": "MC-38", "experiment": "Cytotoxicity against mouse C38 cells assessed as zone units at 8.0 mg/mL by disk diffusion soft agar colony formation assay", "type": "functional", "outline": "as §1"}, "[8]": {"experiment": "Cytotoxicity against mouse CFU-GM cells assessed as zone units at 8.0 mg/mL by disk diffusion soft agar colony formation assay", "type": "cell-based", "outline": "as §1"}, "[9]": {"experiment": "Cytotoxicity against human H116 cells assessed as zone units at 8.0 mg/mL by disk diffusion soft agar colony formation assay", "type": "functional", "outline": "as §1"}, "[10]": {"experiment": "Cytotoxicity against human H125 cells assessed as zone units at 8.0 mg/mL by disk diffusion soft agar colony formation assay", "type": "functional", "outline": "as §1"}, "L1210 [11]": {"tested_on": "L1210", "experiment": "Cytotoxicity against mouse L1210 cells assessed as zone units at 4.0 mg/mL by disk diffusion soft agar colony formation assay", "type": "functional", "outline": "as §1"}, "MC-38 [12]": {"tested_on": "MC-38", "experiment": "Cytotoxicity against mouse C38 cells assessed as zone units at 4.0 mg/mL by disk diffusion soft agar colony formation assay", "type": "functional", "outline": "as §1"}, "[13]": {"experiment": "Cytotoxicity against mouse CFU-GM cells assessed as zone units at 4.0 mg/mL by disk diffusion soft agar colony formation assay", "type": "cell-based", "outline": "as §1"}, "CCRF-CEM [14]": {"tested_on": "CCRF-CEM", "experiment": "Cytotoxicity against human CEM cells assessed as zone units at 4.0 mg/mL by disk diffusion soft agar colony formation assay", "type": "functional", "outline": "as §1"}, "[15]": {"experiment": "Cytotoxicity against human H116 cells assessed as zone units at 4.0 mg/mL by disk diffusion soft agar colony formation assay", "type": "functional", "outline": "as §1"}, "[16]": {"experiment": "Cytotoxicity against human H125 cells assessed as zone units at 4.0 mg/mL by disk diffusion soft agar colony formation assay", "type": "functional", "outline": "as §1"}, "L1210 [17]": {"tested_on": "L1210", "experiment": "Cytotoxicity against mouse L1210 cells assessed as zone units at 6.0 mg/mL by disk diffusion soft agar colony formation assay", "type": "functional", "outline": "as §1"}, "MC-38 [18]": {"tested_on": "MC-38", "experiment": "Cytotoxicity against mouse C38 cells assessed as zone units at 6.0 mg/mL by disk diffusion soft agar colony formation assay", "type": "functional", "outline": "as §1"}, "[19]": {"experiment": "Cytotoxicity against mouse CFU-GM cells assessed as zone units at 6.0 mg/mL by disk diffusion soft agar colony formation assay", "type": "cell-based", "outline": "as §1"}, "[20]": {"experiment": "Cytotoxicity against human H116 cells assessed as zone units at 6.0 mg/mL by disk diffusion soft agar colony formation assay", "type": "functional", "outline": "as §1"}, "[21]": {"experiment": "Cytotoxicity against human H125 cells assessed as zone units at 6.0 mg/mL by disk diffusion soft agar colony formation assay", "type": "functional", "outline": "as §1"}, "L1210 [22]": {"tested_on": "L1210", "experiment": "Cytotoxicity against mouse L1210 cells assessed as zone units at 11.6 mg/mL by disk diffusion soft agar colony formation assay", "type": "functional", "outline": "as §1"}, "MC-38 [23]": {"tested_on": "MC-38", "experiment": "Cytotoxicity against mouse C38 cells assessed as zone units at 11.6 mg/mL by disk diffusion soft agar colony formation assay", "type": "functional", "outline": "as §1"}, "[24]": {"experiment": "Cytotoxicity against mouse CFU-GM cells assessed as zone units at 11.6 mg/mL by disk diffusion soft agar colony formation assay", "type": "cell-based", "outline": "as §1"}, "CCRF-CEM [25]": {"tested_on": "CCRF-CEM", "experiment": "Cytotoxicity against human CEM cells assessed as zone units at 11.6 mg/mL by disk diffusion soft agar colony formation assay", "type": "functional", "outline": "as §1"}, "[26]": {"experiment": "Cytotoxicity against human H116 cells assessed as zone units at 11.6 mg/mL by disk diffusion soft agar colony formation assay", "type": "functional", "outline": "as §1"}, "[27]": {"experiment": "Cytotoxicity against human H125 cells assessed as zone units at 11.6 mg/mL by disk diffusion soft agar colony formation assay", "type": "functional", "outline": "as §1"}}}
{"smiles": "COC1=CC(=O)[C@]2(C)O[C@@]23C[C@@H](C)O[C@@]13O", "values": [{"measurement": "Activity", "setting": "L1210 [1]", "value": 50, "unit": "Zone units"}, {"measurement": "Activity", "setting": "MC-38 [2]", "value": 200, "unit": "Zone units"}, {"measurement": "Activity", "setting": "[3]", "value": 0, "unit": "Zone units"}, {"measurement": "Activity", "setting": "[4]", "value": 0, "unit": "Zone units"}, {"measurement": "Activity", "setting": "[5]", "value": 0, "unit": "Zone units"}, {"measurement": "IC50", "setting": "MDA-MB-435", "value": "> 10", "unit": "µg/mL"}]}
{"smiles": "COC1=CC(=O)[C@]2(C)O[C@@]23CC(C)OC13O", "note": "(stereo partly drawn) [(+)-EPOXYSERINONE B]", "values": [{"measurement": "Activity", "setting": "L1210 [6]", "value": 250, "unit": "Zone units"}, {"measurement": "Activity", "setting": "MC-38 [7]", "value": 400, "unit": "Zone units"}, {"measurement": "Activity", "setting": "[8]", "value": 400, "unit": "Zone units"}, {"measurement": "Activity", "setting": "[9]", "value": 200, "unit": "Zone units"}, {"measurement": "Activity", "setting": "[10]", "value": 50, "unit": "Zone units"}, {"measurement": "IC50", "setting": "MDA-MB-435", "value": "> 10", "unit": "µg/mL"}]}
{"smiles": "COC1=CC(=O)C(C)=C(C[C@H](C)OC=O)C1=O", "note": "[(+)-FORMYLANSERINONE B]", "values": [{"measurement": "Activity", "setting": "L1210 [11]", "value": 550, "unit": "Zone units"}, {"measurement": "Activity", "setting": "MC-38 [12]", "value": 250, "unit": "Zone units"}, {"measurement": "Activity", "setting": "[13]", "value": 600, "unit": "Zone units"}, {"measurement": "Activity", "setting": "CCRF-CEM [14]", "value": 550, "unit": "Zone units"}, {"measurement": "Activity", "setting": "[15]", "value": 400, "unit": "Zone units"}, {"measurement": "Activity", "setting": "[16]", "value": 350, "unit": "Zone units"}, {"measurement": "IC50", "setting": "MDA-MB-435", "value": 2.9, "unit": "µg/mL"}]}
{"smiles": "COC1=CC(=O)C(C)=C(CC(C)=O)C1=O", "note": "[ANSERINONE A]", "values": [{"measurement": "Activity", "setting": "L1210 [17]", "value": 300, "unit": "Zone units"}, {"measurement": "Activity", "setting": "MC-38 [18]", "value": 300, "unit": "Zone units"}, {"measurement": "Activity", "setting": "[19]", "value": 150, "unit": "Zone units"}, {"measurement": "Activity", "setting": "[20]", "value": 50, "unit": "Zone units"}, {"measurement": "Activity", "setting": "[21]", "value": 50, "unit": "Zone units"}, {"measurement": "IC50", "setting": "MDA-MB-435", "value": 2.22, "unit": "µg/mL"}]}
{"smiles": "COC1=CC(=O)C(C)=C(C[C@H](C)O)C1=O", "note": "[ANSERINONE B]", "values": [{"measurement": "Activity", "setting": "L1210 [22]", "value": 700, "unit": "Zone units"}, {"measurement": "Activity", "setting": "MC-38 [23]", "value": 400, "unit": "Zone units"}, {"measurement": "Activity", "setting": "[24]", "value": 650, "unit": "Zone units"}, {"measurement": "Activity", "setting": "CCRF-CEM [25]", "value": 650, "unit": "Zone units"}, {"measurement": "Activity", "setting": "[26]", "value": 400, "unit": "Zone units"}, {"measurement": "Activity", "setting": "[27]", "value": 400, "unit": "Zone units"}, {"measurement": "IC50", "setting": "MDA-MB-435", "value": 3.6, "unit": "µg/mL"}]}
